Assay outcomes (PubChem BioAssay)
An excerpt weighted towards active compounds, which were near 2.4% of everything screened.
STEP inh = STEP phosphatase inhibitors, primary screen, biochemical, fluorescence intensity, uHTS | inhibition, % at 20 µM | recombinant STEP, OMFP fluorogenic substrate | 360,000 compounds, 0.25% hits | Tyrosine-protein phosphatase non-receptor type 5 (Homo sapiens), P54829;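 active = inhibition at 20 µM, scaled per plate between control wells, above about 37%, limit read from the data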;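 note: 0% = DMSO with enzyme and substrate and 100% = substrate only without enzyme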
Target sequence (P54829 whole entry, looked up): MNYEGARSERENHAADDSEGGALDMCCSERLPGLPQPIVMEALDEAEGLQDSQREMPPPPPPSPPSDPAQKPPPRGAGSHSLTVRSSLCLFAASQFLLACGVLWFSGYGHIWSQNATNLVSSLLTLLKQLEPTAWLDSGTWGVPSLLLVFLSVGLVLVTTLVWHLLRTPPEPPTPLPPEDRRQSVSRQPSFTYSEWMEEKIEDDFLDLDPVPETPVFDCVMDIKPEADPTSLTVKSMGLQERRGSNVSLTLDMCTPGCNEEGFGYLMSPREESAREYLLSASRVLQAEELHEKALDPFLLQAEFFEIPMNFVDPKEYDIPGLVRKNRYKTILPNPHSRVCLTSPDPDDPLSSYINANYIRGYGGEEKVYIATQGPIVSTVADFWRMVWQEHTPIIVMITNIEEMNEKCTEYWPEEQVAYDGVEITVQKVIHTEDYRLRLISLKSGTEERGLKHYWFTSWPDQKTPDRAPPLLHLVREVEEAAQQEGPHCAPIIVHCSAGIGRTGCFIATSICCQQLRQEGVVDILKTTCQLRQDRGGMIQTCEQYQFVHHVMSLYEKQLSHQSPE
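medium = Bis-Tris buffer pH 6.0, 2.5 mM DTT, 0.005% Tween 20 | test system = STEP (striatal-enriched tyrosine phosphatase) enzyme, cell-free | measure = normalized % inhibition | compound dosing = 20 µM, 1% DMSO | also added = 25 µM OMFP | schedule = reaction 20 min, ambient temperature | measured by = fluorescence read at 480 nm ex / 540 nm em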
DNMT1 block = human DNMT1 methyltransferase inhibitors, primary screen, biochemical, molecular beacon, fluorescence, HinP1I cleavage, uHTS; DNA (cytosine-5)-methyltransferase 1 (Homo sapiens), P26358; inhibition (reported as % activation of signal), % at 10 µM; 360,000 compounds, 0.83% hits; AID 588458, 2011; in the data active = inhibition above about 50%
LMPTP block = LMPTP phosphatase inhibitors, primary screen, biochemical, fluorescence intensity, uHTS; recombinant LMPTP-A, OMFP fluorogenic substrate; 360,000 compounds, 0.22% hits; inhibition, % at 20 µM;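 active = compounds that cut the enzyme signal by at least half of the control window in the single-dose screen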;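 note: plate controls were DMSO wells with enzyme plus substrate for no effect and substrate without enzyme for full effect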
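Test system: LMPTP-A, protein tyrosine phosphatase of low molecular weight; Input: 0.625 nM enzyme; Incubation: 50 min dark incubation at room temperature; Signal: endpoint fluorescence intensity from OMFP dephosphorylation; Read-out basis: % inhibition versus control wells.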
NadD block = inhibitors of S. aureus NadD, primary screen, biochemical, colorimetric, uHTS. Nicotinate-nucleotide adenylyltransferase NadD (Staphylococcus aureus N315). purified NadD enzyme, colorimetric absorbance read-out. inhibition, % at 20 µM. 360,000 compounds, 0.78% hits; in the data active = inhibition above about 26%
Scp-1 inhibitor = Scp-1 phosphatase inhibitors, primary screen, biochemical, colorimetric, uHTS; Carboxy-terminal domain RNA polymerase II polypeptide A small phosphatase 1 (Homo …; Recombinant Scp1, phosphopeptide, malachite green phosphate absorbance; inhibition, % at 20 µM; 340,000 compounds, 0.88% hits;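 active = inhibition above about 50% at 20 µM, limit read from the data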;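 note: plate controls were DMSO wells with enzyme for no effect and wells lacking enzyme for full effect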
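Assay system: SCP-1 catalytic fragment, aa 76-261 | Buffer or medium: Tris acetate buffer pH 5.5 with MgCl2 and Tween-20 | Compound: One concentration, 20 µM, with 1.0% DMSO | Also added: Phospho 17-mer peptide substrate | Signal: Absorbance at 630 nm | Incubation: 45 min enzyme reaction at room temperature | Measure: % inhibition of SCP-1 phosphate liberation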
SUMO1 PPI mod = modulators of SUMO1 protein-protein interactions, primary screen, biochemical, uHTS; Small ubiquitin-related modifier 1 (Homo sapiens), P63165; SUMO1 binding to a labelled peptide, TR-FRET, 1 h; inhibition, % at 20 µM; 360,000 compounds, 0.33% hits; in the data active = inhibition above about 37%
Target sequence (P63165 whole entry, looked up): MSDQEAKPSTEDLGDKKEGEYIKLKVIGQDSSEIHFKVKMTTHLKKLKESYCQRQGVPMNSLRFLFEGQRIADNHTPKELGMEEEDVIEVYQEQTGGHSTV
Scp-1 conf = Scp-1 phosphatase inhibitors, retest, confirmation, biochemical, colorimetric, single concentration; shares compounds with Scp-1 inhibitor; recombinant SCP-1 catalytic domain, phosphate release, malachite green absorbance; inhibition, % at 20 µM; 2,500 compounds, 61% hits; AID 540281, 2011;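 note: plate controls were DMSO with enzyme for no effect and buffer wells lacking enzyme for full effect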
MG interference = colorimetric readout interference by compounds, confirmation, artefact control for Scp-1 inhibitor project, biochemical, single concentration | shares compounds with Scp-1 inhibitor | Colorimetric interference counterscreen, malachite green absorbance 630 nm | apparent inhibition (interference), % at 20 µM | 2,500 tested, under 10 active | AID 540313, 2011;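 note: compounds added after enzyme reaction finished so only phosphate colour detection is probed; plate controls were DMSO wells with completed Scp-1 reaction for no effect and substrate wells lacking enzyme for full effect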
Scp-1 Tm shift = Scp-1 binding by thermal shift, confirmation, orthogonal assay for Scp-1 inhibitor project, biophysical, differential scanning fluorimetry; shares compounds with Scp-1 inhibitor; Recombinant SCP1, Sypro Orange thermal shift Tm; thermal shift relative to vanadate control, % at 40 µM; 1,500 compounds, 25% hits;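 active = substances whose mean melting-temperature shift, as a percentage of the reference inhibitor's shift, reaches about 5.3%, limit read from the data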;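 note: 0% = Tm of DMSO wells and 100% = Tm with sodium orthovanadate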
DNMT1 confirm = DNMT1 methyltransferase inhibitor retest, confirmation, biochemical, molecular beacon, fluorescence, single concentration. AID 602385, 2012. inhibition, % at 10 µM. shares compounds with DNMT1 block. DNMT1 molecular beacon HinP1I cleavage. 2,300 compounds, 8% hits;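 active = average inhibition of at least 30% in the single-concentration confirmation test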
Beacon interf = beacon fluorescence artifact counter-screen | shares compounds with DNMT1 block | DNMT1 molecular beacon spectral interference counterscreen, fluorescence 485/520 | activation (fluorescence interference), % at 10 µM | 2,300 compounds, 1% hits;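 active = activation of at least 30% at 10 µM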;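 note: DNMT1 catalytic domain with a HinP1I cleavage step and a FAM/dabcyl DNA beacon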
* = called active by the depositor.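 Rule for the calls, unless noted: active = inhibition of at least 30% at 20 µM; inactive = the rest.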

How did O=c1[nH]n2c(=O)c3c([nH]c2c1N=Nc1cccc(Cl)c1)CCC3 do in these assays?
STEP inh: 14; DNMT1 block: 94*; LMPTP block: 46; NadD block: 21; Scp-1 inhibitor: 78*; SUMO1 PPI mod: 8; Scp-1 conf: 59*; MG interference: -16; Scp-1 Tm shift: 27*; DNMT1 confirm: 5; Beacon interf: -1

What do the screens show for `C=CCC[C@H](Cc1ccc(F)cc1)C(=O)OC[C@@H](Cc1c[nH]c2ccccc12)NC(=O)[C@@H](CC=C)CC(=O)NCCO`?
STEP inh: -3; DNMT1 block: 1; LMPTP block: 2; NadD block: -10; Scp-1 inhibitor: -5; SUMO1 PPI mod: -10

What do the screens show for `CCc1cccc(NC(=O)CCS(=O)(=O)c2ccc(Br)cc2)c1`?
STEP inh: 10; DNMT1 block: 88*; LMPTP block: 2; NadD block: -9; Scp-1 inhibitor: 86*; SUMO1 PPI mod: 38; Scp-1 conf: 65*; MG interference: -21; Scp-1 Tm shift: -14; DNMT1 confirm: 9; Beacon interf: 4

What do the screens show for `Nn1c(SCc2ccc(F)cc2)nnc1-c1ccncc1`?
STEP inh: -3; DNMT1 block: 6; LMPTP block: -1; NadD block: -2; Scp-1 inhibitor: -7; SUMO1 PPI mod: 0

What do the screens show for `Cc1cccc(N2CC(C(=O)Nc3nnc(SCc4cccnc4)s3)CC2=O)c1` (stereo unspecified)?
STEP inh: 1; DNMT1 block: 11; LMPTP block: 6; NadD block: 15; Scp-1 inhibitor: 3; SUMO1 PPI mod: -1

What do the screens show for `Nc1ccn([C@@H]2O[C@H](C(=O)N[C@H]3c4ccccc4C[C@H]3O)[C@@H](O)[C@H]2O)c(=O)n1`?
STEP inh: -1; DNMT1 block: 0; LMPTP block: -2; NadD block: 1; SUMO1 PPI mod: -1

Results for O=P(c1ccccc1)(c1ccccc1)c1cc(S(=O)(=O)O)ccc1O ?
STEP inh: 98*; DNMT1 block: 83*; LMPTP block: 29; NadD block: -1; Scp-1 inhibitor: 88*; SUMO1 PPI mod: 15; Scp-1 conf: 60*; MG interference: -13; Scp-1 Tm shift: -18; DNMT1 confirm: 3; Beacon interf: -1

How did O=C(O)c1cc(-c2ccco2)nn1-c1cccc(Cl)c1 do in these assays?
STEP inh: 16; DNMT1 block: 105*; LMPTP block: 8; NadD block: 6; Scp-1 inhibitor: 66*; SUMO1 PPI mod: 44*; Scp-1 conf: 58*; MG interference: -15; Scp-1 Tm shift: 8.4*; DNMT1 confirm: 7; Beacon interf: -2

Results for CCC1(CC)NC(=O)N(CC(=O)Nc2sc3c(c2C(N)=O)CCC3)C1=O ?
STEP inh: -2; DNMT1 block: 77*; LMPTP block: 17; NadD block: 29; Scp-1 inhibitor: 68*; SUMO1 PPI mod: 25; Scp-1 conf: 61*; MG interference: -8; Scp-1 Tm shift: 12*; DNMT1 confirm: 4; Beacon interf: -5

How did CCN(CC)CC(C)OC(=O)c1ccccc1Cl (stereo unspecified) do in these assays?
STEP inh: -2; DNMT1 block: 3; LMPTP block: -1; NadD block: 0; Scp-1 inhibitor: 4; SUMO1 PPI mod: 0

What do the screens show for `Cc1nn(-c2ccc(F)cc2)c(Cl)c1/C=N/NC(=O)c1cccc(S(=O)(=O)N2CCCC2)c1`?
STEP inh: 14; DNMT1 block: 75*; LMPTP block: 3; NadD block: 12; Scp-1 inhibitor: 50*; SUMO1 PPI mod: 1; Scp-1 conf: 35*; MG interference: -10; Scp-1 Tm shift: -16; DNMT1 confirm: 0; Beacon interf: -9

Results for Cc1cc(NC(=O)CSc2sc3c(O)cc(=O)[nH]c3c2C#N)ccc1Br ?
STEP inh: 8; DNMT1 block: 61*; LMPTP block: 40; NadD block: 23; Scp-1 inhibitor: 59*; SUMO1 PPI mod: 13; Scp-1 conf: 52*; MG interference: -18; Scp-1 Tm shift: 17*; DNMT1 confirm: 3; Beacon interf: 2

How did COc1ccc(C(=O)OCC[N+]2(C)CCOCC2)cc1 do in these assays?
STEP inh: 0; DNMT1 block: 0; LMPTP block: 0; NadD block: 18; Scp-1 inhibitor: 57*; SUMO1 PPI mod: -1; Scp-1 conf: 10; MG interference: -4

How did COc1ccc2cc(C(=O)NCc3ccccc3)[nH]c2c1 do in these assays?
STEP inh: 0; DNMT1 block: -2; LMPTP block: -1; NadD block: -9; Scp-1 inhibitor: -5; SUMO1 PPI mod: -1

Results for COc1ccc(S(=O)(=O)NCCN2CCNC2=O)cc1OC ?
STEP inh: -2; DNMT1 block: 5; LMPTP block: 1; NadD block: 5; Scp-1 inhibitor: -7; SUMO1 PPI mod: -5; Scp-1 conf: 1; MG interference: -3
